In general, inhibition refers to the percentage by which the read-out fell short of the control. As usually defined, the viability is a read-out of living cells in per cent, often relative to untreated cells. By IC50 is commonly meant the concentration that gives 50% inhibition.

This is an account of results in publication PMC10762718 (RSC Advances, 2024).

Holding throughout (assay type): cell-based
For data set [1], the system named is MDA-MB-231 (human breast cancer) cells. In words: MTT cell viability assay, MDA-MB-231. The following applies: for inhibition at 25 µM: MDA-MB-231. An outline of the steps: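 MDA-MB-231 cells were grown as a monolayer in DMEM with 10% heat-inactivated FBS and 1% penicillin-streptomycin at 37 °C in humidified CO2, subcultured every third day with trypsin-EDTA, and used before passage 8. Cells were exposed 72 h to 10, 25 and 50 μM. Medium was removed, MTT added for 3 h at 37 °C, formazan dissolved in DMSO and read at 595 nm. Viability is relative to untreated control, triplicates, ±SD. IC50 comes from the viability-versus-concentration plot.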

Data set [2] deals with MCF-7 breast cancer cells. Nature of the data set: MTT cell viability assay, MCF-7. Particulars: Homo sapiens; for inhibition at 25 µM: MCF7; for IC50: MCF7, 72 h, read-out: IC50 against MCF-7 breast cancer cells line. The method in brief: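 After medium removal, MTT was added for 3 h at 37 °C in CO2, formazan dissolved in DMSO and absorbance read at 595 nm. Viability is relative to untreated cells, triplicates, n = 3, ±SD. IC50 comes from plotting percent viability against concentration.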
For orientation: Tetrazolium assays rely on reduction of a dye to a coloured formazan, in cell work by metabolically active cells.

The next data set relates to MDA-MB-453 cells. In words: MTT cell viability assay, MDA-MB-453. Particulars: for IC50 against MDA-MB-453 cells: tested at 1, 10 and 25 μM. The method in brief:
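MDA-MB-453 (HER2-positive) cells were exposed to test compound at 1, 10 and 25 μM for 72 h. After medium removal, MTT was added for 3 h at 37 °C in CO2. Formazan was dissolved in DMSO and absorbance read at 595 nm. Percent viable cells are relative to untreated control cells.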

Data set [3] in a line: MTT cell viability assay, normal MCF-10A cells. The following applies: human, MCF-10A normal mammary epithelial cells. An outline of the steps: (§1)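 Normal mammary epithelial MCF-10A cells were exposed to test compound at 25, 50 and 100 μM for 72 h. Cells were then given MTT after medium removal, 3 h at 37 °C in CO2. Formazan was dissolved in DMSO and absorbance read at 595 nm. Viability is expressed as percent of untreated control cells.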

The test system of data set [4] is normal mammary epithelial MCF-10A cells. In words: MTT cell viability assay, normal MCF-10A cells. Particulars: tested at 25, 50 and 100 μM. The method in brief:
as §1

Where [5] appears, read: MDA-MB-231, 72 h, read-out: Cell viability (%) ±SD.
[6] abbreviates: MCF7, read-out: Cell viability (%) ±SD.
[7] abbreviates: Homo sapiens, MDA-MB-453, read-out: Cell viability (%) ±SD.

On to `COc1ccc(-c2cc(=O)n3c(ccn3Cc3cn([C@H]4O[C@@H](COC(C)=O)[C@H](OC(C)=O)[C@@H](OC(C)=O)[C@@H]4OC(C)=O)nn3)n2)cc1` (stereo in doubt) [Compound 23, (2S,3S,4R,5S,6S)-2-(Acetoxymethyl)-6-(4-((5-(4-methoxyphenyl)-7-oxopyrazolo[1,5-a]pyrimidin-1(7H)-yl)methyl)-1H-1,2,3-triazol-1-yl)tetrahydro-2H-pyran-3,4,5-triyl triacetate], for which, in data set [1], the inhibition at 25 µM is roughly 50%. For the same compound, in data set [1] (setting [5]), the viability at 10 µM was 65.1 ± 8.53%, the viability at 25 µM is 49 ± 9.19% and the viability at 50 µM is 34.3 ± 5.29%. In data set [2], the inhibition at 25 µM was roughly 50% and the half-maximal inhibitory concentration (IC50) was 9.24 µM. For the same compound, in data set [2] (setting [6]), the viability at 1 µM is 66.7 ± 1.18%, the viability at 10 µM was 40.3 ± 3.6% and the viability at 25 µM was 31.7 ± 4%. For the same compound, in the data set with MDA-MB-453 cells (setting [7]), the viability at 1 µM is 80.6 ± 8%, the viability at 10 µM was 88.4 ± 5.4% and the viability at 25 µM stood at 77.1 ± 5.7%. Moreover, in the data set with MDA-MB-453 cells, the “IC50 against MDA-MB-453 cells” value is “did not reach up to IC50 value”. For the same compound, in data set [3], the viability at 72 h, 25 µM was found to be 88.6 ± 1.5%; the viability at 72 h, 50 µM amounted to 86.3 ± 2.9%; the viability at 72 h, 100 µM amounted to 84.2 ± 3%. In addition, the “growth inhibitory activity against normal breast epithelial cell (MCF-10A)” value (shortened to “growth inhibitory activity”) in data set [4] is given as “none of these compounds did have any growth inhibitory activity”.

In data set [1], `CC(=O)OC[C@@H]1O[C@H](n2cc(Cn3ccc4nc(-c5ccc(F)cc5)cc(=O)n43)nn2)[C@@H](OC(C)=O)[C@H](OC(C)=O)[C@H]1OC(C)=O` (stereo in doubt) [Compound 26, (2S,3S,4R,5S,6S)-2-(Acetoxymethyl)-6-(4-((5-(4-fluorophenyl)-7-oxopyrazolo[1,5-a]pyrimidin-1(7H)-yl)methyl)-1H-1,2,3-triazol-1-yl)tetrahydro-2H-pyran-3,4,5-triyl triacetate] showed an inhibition at 25 µM of roughly 50%. Also, in data set [1] (setting [5]), the viability at 10 µM is 76.6 ± 9.76%, the viability at 25 µM is 60 ± 8.47% and the viability at 50 µM turned out to be 54.6 ± 5.61%. In addition, in data set [2], the inhibition at 25 µM is roughly 50% and the IC50 turned out to be 26.6 µM. For the same compound, in data set [2] (setting [6]), the viability at 1 µM amounted to 80 ± 4.5%, the viability at 10 µM was found to be 65.8 ± 1.8% and the viability at 25 µM stood at 52.8 ± 3%. Moreover, in the data set with MDA-MB-453 cells (setting [7]), the viability at 1 µM amounted to 87.8 ± 3.2%, the viability at 10 µM came to 84.2 ± 11.5% and the viability at 25 µM was found to be 66.3 ± 5.8%. For the same compound, the “IC50 against MDA-MB-453 cells” value in the data set with MDA-MB-453 cells was “did not reach up to IC50 value”. Also, in data set [3], the viability at 72 h, 25 µM was determined as 87.8 ± 2.8%; the viability at 72 h, 50 µM was 85.6 ± 0.7%; the viability at 72 h, 100 µM came to 82 ± 1.5%. Besides, the “growth inhibitory activity” value in data set [4] is reported as “none of these compounds did have any growth inhibitory activity”.

In the case of `CC(=O)OC[C@@H]1O[C@H](n2cc(Cn3ccc4nc(-c5ccc6c(c5)OCO6)cc(=O)n43)nn2)[C@@H](OC(C)=O)[C@H](OC(C)=O)[C@H]1OC(C)=O` (stereo in doubt) [Compound 30, (2S,3S,4R,5S,6S)-2-(Acetoxymethyl)-6-(4-((5-(benzo[d][1,3]dioxol-5-yl)-7-oxopyrazolo[1,5-a]pyrimidin-1(7H)-yl)methyl)-1H-1,2,3-triazol-1-yl)tetrahydro-2H-pyran-3,4,5-triyl triacetate], the inhibition at 25 µM in data set [1] is roughly 50%. Also, in data set [1] (setting [5]), the viability at 10 µM turned out to be 86.6 ± 3.36%, the viability at 25 µM is 55.2 ± 7.06% and the viability at 50 µM was determined as 42.8 ± 5.04%. Also, in data set [2], the inhibition at 25 µM was roughly 50% and the IC50 was 18.5 µM. Moreover, in data set [2] (setting [6]), the viability at 1 µM came to 78.2 ± 2.6%, the viability at 10 µM is 57.7 ± 2.4% and the viability at 25 µM came to 42.3 ± 7.6%. Also, in the data set on MDA-MB-453 cells (setting [7]), the viability at 1 µM was found to be 99.2 ± 8.1%, the viability at 10 µM worked out at 74.8 ± 1.5% and the viability at 25 µM turned out to be 61.4 ± 3.2%. Further, the “IC50 against MDA-MB-453 cells” value in the data set on MDA-MB-453 cells is “did not reach up to IC50 value”. Also, in data set [3], the viability at 72 h, 25 µM came out at 86.8 ± 5.3%; the viability at 72 h, 50 µM was found to be 84.8 ± 3%; the viability at 72 h, 100 µM is 78.5 ± 3.4%. Besides, the “growth inhibitory activity” value in data set [4] is reported as “none of these compounds did have any growth inhibitory activity”.

On to `CC(=O)OC[C@@H]1O[C@H](n2cc(Cn3ccc4nc(-c5ccc(Br)cc5)cc(=O)n43)nn2)[C@@H](OC(C)=O)[C@H](OC(C)=O)[C@@H]1OC(C)=O` (stereo in doubt) [Compound 33, (2S,3R,4R,5S,6S)-2-(Acetoxymethyl)-6-(4-((5-(4-bromophenyl)-7-oxopyrazolo[1,5-a]pyrimidin-1(7H)-yl)methyl)-1H-1,2,3-triazol-1-yl)tetrahydro-2H-pyran-3,4,5-triyl triacetate], for which the inhibition at 25 µM in data set [1] was roughly 50%. In data set [1] (setting [5]), the viability at 10 µM came to 66.7 ± 8.23%, the viability at 25 µM was found to be 63.3 ± 6.32% and the viability at 50 µM stood at 47 ± 4.91%. In data set [2], the inhibition at 25 µM was roughly 50% and the IC50 was determined as 7.32 µM. Also, in data set [2] (setting [6]), the viability at 1 µM amounted to 67 ± 4.7%, the viability at 10 µM was found to be 35 ± 2.5% and the viability at 25 µM worked out at 25 ± 2.9%. In the data set with MDA-MB-453 cells (setting [7]), the viability at 1 µM was determined as 88.8 ± 5.2%, the viability at 10 µM worked out at 78.3 ± 4.7% and the viability at 25 µM is 67.6 ± 5.3%. For the same compound, the “IC50 against MDA-MB-453 cells” value in the data set with MDA-MB-453 cells is given as “did not reach up to IC50 value”. In addition, in data set [3], the viability at 72 h, 25 µM was 99.6 ± 2.2%; the viability at 72 h, 50 µM turned out to be 87.6 ± 1.7%; the viability at 72 h, 100 µM is 81.4 ± 2.6%. The “growth inhibitory activity” value in data set [4] is on record as “none of these compounds did have any growth inhibitory activity”.

Take `CC(=O)OC[C@H]1O[C@H](n2cc(Cn3ccc4nc(-c5ccc(F)cc5)cc(=O)n43)nn2)[C@@H](OC(C)=O)[C@@H](OC(C)=O)[C@@H]1OC(C)=O` [Compound 44, (2R,3R,4S,5S,6S)-2-(Acetoxymethyl)-6-(4-((5-(4-fluorophenyl)-7-oxopyrazolo[1,5-a]pyrimidin-1(7H)-yl)methyl)-1H-1,2,3-triazol-1-yl)tetrahydro-2H-pyran-3,4,5-triyl triacetate]: in data set [1] (setting [5]), the viability at 10 µM amounted to 98.4 ± 3.62%, the viability at 25 µM came to 90.1 ± 6.77% and the viability at 50 µM was found to be 89.6 ± 6.27%.

On to `CC(=O)OC[C@H]1O[C@H](n2cc(Cn3ccc4nc(-c5ccc(C(F)(F)F)cc5)cc(=O)n43)nn2)[C@@H](OC(C)=O)[C@@H](OC(C)=O)[C@@H]1OC(C)=O` [Compound 45, (2R,3R,4S,5S,6S)-2-(Acetoxymethyl)-6-(4-((7-oxo-5-(4-(trifluoromethyl)phenyl)pyrazolo[1,5-a]pyrimidin-1(7H)-yl)methyl)-1H-1,2,3-triazol-1-yl)tetrahydro-2H-pyran-3,4,5-triyl triacetate], for which, in data set [1] (setting [5]), the viability at 10 µM worked out at 96.8 ± 5.85%, the viability at 25 µM turned out to be 91.1 ± 6% and the viability at 50 µM is 87 ± 1.1%.

With `CC(=O)OC[C@H]1O[C@H](n2cc(Cn3ccc4nc(-c5ccc(C(C)C)cc5)cc(=O)n43)nn2)[C@@H](OC(C)=O)[C@@H](OC(C)=O)[C@@H]1OC(C)=O` [Compound 46, (2R,3R,4S,5S,6S)-2-(Acetoxymethyl)-6-(4-((5-(4-isopropylphenyl)-7-oxopyrazolo[1,5-a]pyrimidin-1(7H)-yl)methyl)-1H-1,2,3-triazol-1-yl)tetrahydro-2H-pyran-3,4,5-triyl triacetate], in data set [1] (setting [5]), the viability at 10 µM came out at 80.6 ± 4.7%, the viability at 25 µM stood at 75.5 ± 4.44% and the viability at 50 µM came out at 83.5 ± 7.27%.

Turning to `CC(=O)OC[C@H]1O[C@H](n2cc(Cn3ccc4nc(-c5ccc6ccccc6c5)cc(=O)n43)nn2)[C@@H](OC(C)=O)[C@@H](OC(C)=O)[C@@H]1OC(C)=O` [Compound 47, (2R,3R,4S,5S,6S)-2-(Acetoxymethyl)-6-(4-((5-(naphthalen-2-yl)-7-oxopyrazolo[1,5-a]pyrimidin-1(7H)-yl)methyl)-1H-1,2,3-triazol-1-yl)tetrahydro-2H-pyran-3,4,5-triyl triacetate], in data set [1] (setting [5]), the viability at 10 µM was found to be 102 ± 9.28%, the viability at 25 µM turned out to be 89.8 ± 2.22% and the viability at 50 µM worked out at 81.5 ± 5.45%.

On to `CC(=O)OC[C@H]1O[C@H](n2cc(Cn3ccc4nc(-c5ccc6c(c5)OCO6)cc(=O)n43)nn2)[C@@H](OC(C)=O)[C@@H](OC(C)=O)[C@@H]1OC(C)=O` [Compound 48, (2R,3R,4S,5S,6S)-2-(Acetoxymethyl)-6-(4-((5-(benzo[d][1,3]dioxol-5-yl)-7-oxopyrazolo[1,5-a]pyrimidin-1(7H)-yl)methyl)-1H-1,2,3-triazol-1-yl)tetrahydro-2H-pyran-3,4,5-triyl triacetate], for which, in data set [1] (setting [5]), the viability at 10 µM stood at 96.5 ± 4.91%, the viability at 25 µM came to 93.3 ± 3.6% and the viability at 50 µM worked out at 92.9 ± 9.08%.

Consider `CC1=CC(=O)c2ccccc2C1=O` [Menadione, menadione, reference compound], for which the viability at 20 µM in data set [1] (setting [5]) turned out to be 23.8 ± 5.7%.

As for `COCCn1c2c([n+](Cc3cnccn3)c1C)C(=O)c1ccccc1C2=O` [YM155, reference compound], the viability at 0.02 µM in data set [1] (setting [5]) was determined as 23.4 ± 3.13%; in data set [2] (setting [6]), 31.2 ± 1.7%; in the data set on MDA-MB-453 cells (setting [7]), 36.2 ± 1.5%. Besides, the viability at 72 h, 0.02 µM in data set [3] was 39.2 ± 1.6%.
